{"source": "ChEMBL document CHEMBL4406804", "about": "“Discovery of a Potent Steroidal Glucocorticoid Receptor Antagonist with Enhanced Selectivity against the Progesterone and Androgen Receptors (OP-3633)” (J Med Chem, 2019)", "key": {"[1]": {"experiment": "Volume of distribution at steady state in rat at 0.5 mg/kg, iv", "type": "ADME, organism-based", "details": "in vivo, read-out: Vdss", "procedure,_shortened": "(§1)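 Rat PK study. The iv dose of 0.5 mg/kg was given in 10% DMSO, 70% PEG 400 and 20% water. The oral dose of 5 mg/kg was given in 5% DMSO / 95% of 0.2% Tween 80 in 0.25% CMC, adjusted to pH 4 for one compound. Read-outs were CL, Vss, iv t1/2, F, Cmax and AUC.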"}, "[2]": {"experiment": "Toxicity in female rat assessed as effect on ovarian weight at 250 mg/kg/day, po administered once daily via gavage for 14 days", "type": "organism-based", "details": "in vivo, 336 h"}, "[3]": {"target": "T1, Glucocorticoid receptor (Homo sapiens) (UniProt P04150)", "T1 sequence (whole entry)": "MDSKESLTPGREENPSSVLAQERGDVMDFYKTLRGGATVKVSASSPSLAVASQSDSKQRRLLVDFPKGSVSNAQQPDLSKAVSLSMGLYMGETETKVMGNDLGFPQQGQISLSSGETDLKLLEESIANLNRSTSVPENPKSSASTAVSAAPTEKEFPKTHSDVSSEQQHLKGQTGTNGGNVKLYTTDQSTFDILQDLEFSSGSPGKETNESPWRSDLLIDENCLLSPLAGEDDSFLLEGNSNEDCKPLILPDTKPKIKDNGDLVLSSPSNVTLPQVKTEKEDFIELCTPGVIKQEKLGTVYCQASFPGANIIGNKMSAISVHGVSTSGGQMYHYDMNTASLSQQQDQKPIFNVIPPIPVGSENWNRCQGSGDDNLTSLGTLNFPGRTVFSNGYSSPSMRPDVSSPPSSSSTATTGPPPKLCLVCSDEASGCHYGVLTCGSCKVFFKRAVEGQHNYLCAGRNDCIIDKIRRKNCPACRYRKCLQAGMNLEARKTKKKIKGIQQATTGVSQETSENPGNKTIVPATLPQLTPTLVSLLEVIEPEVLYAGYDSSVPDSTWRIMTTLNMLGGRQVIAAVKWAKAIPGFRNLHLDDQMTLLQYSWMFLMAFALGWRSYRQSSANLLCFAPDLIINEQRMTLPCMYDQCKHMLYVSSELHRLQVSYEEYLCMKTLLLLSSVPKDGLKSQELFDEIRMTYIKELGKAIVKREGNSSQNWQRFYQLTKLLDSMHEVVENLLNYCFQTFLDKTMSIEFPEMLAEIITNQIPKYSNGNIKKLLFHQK", "experiment": "Antagonist activity at human glucocorticoid receptor expressed in CHO-K1 cells harboring firefly luciferase gene assessed as inhibition of glucocorticoid receptor activity at 0.01 to 10000 nM after 20 hrs by One-Glo luciferase reporter gene assay relative to mifepristone", "type": "cell-based", "set-up": "scale not given: the % may be the effect or the level left", "procedure,_shortened": "(§2)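 Cell-based luciferase reporter assays for GR, AR and PR, run in agonist and antagonist modes. Potency and Emax are averages of at least two determinations, reported with SD.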"}, "[4]": {"target": "T2, Progesterone receptor (Homo sapiens) (UniProt P06401)", "T2 sequence (whole entry)": "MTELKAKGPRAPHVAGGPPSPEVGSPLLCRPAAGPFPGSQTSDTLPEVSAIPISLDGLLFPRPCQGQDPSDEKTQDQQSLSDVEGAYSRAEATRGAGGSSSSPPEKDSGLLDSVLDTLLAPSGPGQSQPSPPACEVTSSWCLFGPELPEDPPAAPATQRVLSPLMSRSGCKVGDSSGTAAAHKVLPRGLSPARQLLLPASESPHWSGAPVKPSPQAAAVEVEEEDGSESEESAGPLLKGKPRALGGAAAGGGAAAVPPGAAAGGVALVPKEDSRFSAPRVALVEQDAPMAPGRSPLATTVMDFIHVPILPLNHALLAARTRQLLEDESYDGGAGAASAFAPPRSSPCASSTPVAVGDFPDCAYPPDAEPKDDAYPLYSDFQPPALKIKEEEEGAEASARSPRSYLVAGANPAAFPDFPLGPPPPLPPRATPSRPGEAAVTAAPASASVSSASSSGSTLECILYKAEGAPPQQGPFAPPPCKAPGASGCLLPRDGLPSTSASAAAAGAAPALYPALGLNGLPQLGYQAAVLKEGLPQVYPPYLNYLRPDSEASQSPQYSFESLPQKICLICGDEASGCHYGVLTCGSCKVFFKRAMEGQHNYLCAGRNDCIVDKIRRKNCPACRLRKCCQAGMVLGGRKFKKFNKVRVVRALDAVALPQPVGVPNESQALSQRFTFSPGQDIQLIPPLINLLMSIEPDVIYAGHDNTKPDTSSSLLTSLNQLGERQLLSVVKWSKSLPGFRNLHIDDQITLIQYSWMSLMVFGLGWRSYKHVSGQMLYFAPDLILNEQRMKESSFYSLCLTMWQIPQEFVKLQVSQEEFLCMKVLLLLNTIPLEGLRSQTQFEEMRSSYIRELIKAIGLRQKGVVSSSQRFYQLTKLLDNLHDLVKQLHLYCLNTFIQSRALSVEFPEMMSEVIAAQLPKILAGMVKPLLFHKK", "experiment": "Agonist activity at human progesterone receptor expressed in CHO-K1 cells harboring firefly luciferase gene after 20 hrs by One-Glo luciferase reporter gene assay", "type": "cell-based", "procedure,_shortened": "as §2"}, "[5]": {"experiment": "Oral bioavailability in dog at 5 mg/kg", "type": "ADME, organism-based, Canis lupus familiaris", "details": "in vivo"}, "[6]": {"experiment": "Cmax in dog at 5 mg/kg, po", "type": "ADME, organism-based, Canis lupus familiaris", "set-up": "dose 5 mg/kg, route oral", "details": "in vivo"}, "Mus musculus": {"system": "Mus musculus", "experiment": "Unbound plasma concentration in hsd:athymic Nude-Foxn1nu mouse xenografted with human HCC1806 cells at 150 mg/kg, po administered as single dose via gavage and measured after 1 to 6 hrs […]", "type": "ADME, organism-based", "details": "in vivo", "procedure,_shortened": "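Mice bearing HCC1806 xenografts received a bolus oral dose of cortisol at 5 mg/kg to activate GR, plus a single oral gavage dose of the test agent at 150 mg/kg. An unbound plasma concentration-time profile was taken up to 6 h, with n = 3 mice per group.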"}, "[7]": {"experiment": "Toxicity in female rat assessed as effect on uterine weight at 250 mg/kg/day, po administered once daily via gavage for 14 days", "type": "organism-based", "details": "in vivo, 336 h"}, "[8]": {"experiment": "Clearance in mini-pig at 0.5 mg/kg, iv", "type": "ADME, organism-based, Sus scrofa domesticus", "details": "in vivo"}, "[9]": {"experiment": "AUC in mini-pig at 5 mg/kg, po", "type": "ADME, organism-based, Sus scrofa domesticus", "details": "in vivo"}, "[10]": {"experiment": "Solubility of compound in fasted state simulated intestinal fluid at pH 6.5", "type": "physicochemical"}, "Glucocorticoid receptor [11]": {"target": "T3, Glucocorticoid receptor (Homo sapiens, UniProt P04150)", "T3 sequence (P04150 whole entry)": "T1 sequence (whole entry)", "experiment": "Displacement of fluormone tracer from full length human recombinant glucocorticoid receptor expressed in baculovirus expression system incubated for 2 hrs by competitive fluorescence polarization binding assay"}, "[12]": {"experiment": "Oral bioavailability in rat at 5 mg/kg", "type": "ADME, organism-based", "details": "in vivo", "procedure,_shortened": "as §1"}, "[13]": {"experiment": "Half-life in dog at 0.5 mg/kg, iv", "type": "ADME, organism-based, Canis lupus familiaris", "details": "in vivo"}, "Glucocorticoid receptor [14]": {"target": "T3, Glucocorticoid receptor", "experiment": "Antagonist activity at human glucocorticoid receptor expressed in CHO-K1 cells assessed as inhibition of glucocorticoid receptor-dexamethasone coactivator protein-protein interaction incubated for 24 hrs by bioluminescence assay", "type": "cell-based"}, "[15]": {"experiment": "Toxicity in female rat assessed as effect on body weight at 250 mg/kg/day, po administered once daily via gavage for 14 days", "type": "organism-based", "details": "in vivo, 336 h"}}, "note": "Calls of active or inactive are those of the source. No cut-off for these calls is given here."}
{"molecule": "CC#C[C@]1(O)CC[C@H]2[C@@H]3CCC4=CC(=O)CC[C@]4(C)[C@H]3[C@@H](c3ccc(N(C)C)cc3)C[C@@]21C", "values": [{"measurement": "Vd", "setting": "[1]", "result": 4.7, "unit": "L/kg"}, {"measurement": "Activity", "setting": "[2]", "result": "Non-Toxic"}, {"measurement": "Activity", "setting": "[3]", "result": 100, "unit": "%"}, {"measurement": "agonist activity", "setting": "[4]", "result": "inactive"}, {"measurement": "bioavailability", "setting": "[5]", "result": 67.6, "unit": "%"}, {"measurement": "Cmax", "setting": "[6]", "result": 1260, "unit": "ng/mL"}, {"measurement": "Cp(f)", "setting": "Mus musculus", "result": 400, "unit": "nM"}, {"measurement": "Activity", "setting": "[7]", "result": "Non-Toxic"}, {"measurement": "clearance", "setting": "[8]", "result": 12.5, "unit": "mL/min/kg"}, {"measurement": "AUC", "setting": "[9]", "result": 2450, "unit": "ng·h/mL"}, {"measurement": "solubility", "setting": "[10]", "result": 59.5, "unit": "µM"}, {"measurement": "IC50", "setting": "Glucocorticoid receptor [11]", "result": 8.5, "unit": "nM"}, {"measurement": "bioavailability", "setting": "[12]", "result": 62, "unit": "%"}, {"measurement": "half-life", "setting": "[13]", "result": 16.2, "unit": "h"}, {"measurement": "IC50", "setting": "Glucocorticoid receptor [14]", "result": 16, "unit": "nM"}, {"measurement": "Activity", "setting": "[15]", "result": "Non-Toxic"}]}
